Runt-SMMHC FRET: blocks binding of human RUNX1 Runt domain to CBFb-SMMHC | Cerulean-Runt/Venus-CBFb-SMMHC FRET ratio 530/480, 1 h | inhibition, % at 20 µM | actives 0.74% (n = 220,000) | AID 1434;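 active means mean inhibition across duplicate retests at 20 µM reaching about 50%, limit read from the data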;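 further: inhibitors lower the FRET ratio by blocking Runt binding to CBFb-SMMHC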
RanGTP-Imp inh: disruptors of Ran-importin-beta complex formation – biochemical, FRET, CFP-Ran, YFP-importin-beta, homogeneous, primary screen | cell-free CFP-Ran/YFP-importin-beta FRET ratio | inhibition, % (no concentration beside the values) | actives 1.1% (n = 300,000);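 active means more than half of the replicate wells show a fall in the fluorescence ratio signal beyond about 16%, limit read from the data, passing the limit was not always enough; inconclusive means exactly half of the replicate wells pass the set limit; inactive means fewer than half of replicates pass the limit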
Hck Nef HTS: blocks Nef-activated human Hck kinase | P08631 | Recombinant Hck-YEEI plus Nef, Z-Lyte FRET kinase assay | inhibition, % at 20 µM | actives 0.68% (n = 220,000) | AID 463187;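 active means Hck-Nef kinase inhibition above about 50%, limit read from the data; inactive means inhibition below that limit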
Target sequence (P08631 whole entry, looked up): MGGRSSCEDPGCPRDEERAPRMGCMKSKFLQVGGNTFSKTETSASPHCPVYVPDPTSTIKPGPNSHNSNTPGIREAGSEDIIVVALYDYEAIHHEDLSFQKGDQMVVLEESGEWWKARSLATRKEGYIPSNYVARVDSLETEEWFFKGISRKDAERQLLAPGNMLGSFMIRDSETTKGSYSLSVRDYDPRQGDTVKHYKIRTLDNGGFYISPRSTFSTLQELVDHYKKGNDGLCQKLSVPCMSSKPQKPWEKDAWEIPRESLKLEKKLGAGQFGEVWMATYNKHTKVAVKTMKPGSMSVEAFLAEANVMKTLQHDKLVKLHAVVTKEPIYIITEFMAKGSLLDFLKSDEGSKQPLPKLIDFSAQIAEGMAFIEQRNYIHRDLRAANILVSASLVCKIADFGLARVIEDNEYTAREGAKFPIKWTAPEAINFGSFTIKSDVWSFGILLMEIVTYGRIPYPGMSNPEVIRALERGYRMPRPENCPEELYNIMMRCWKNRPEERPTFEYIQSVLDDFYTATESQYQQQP
Runt-CBFb FRET: inhibitors of human RUNX1 Runt domain binding to CBFb. Cerulean-Runt/Venus-CBFb FRET ratio 530/480, 1 h. inhibition, % at 20 µM. actives 0.46% (n = 220,000);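 active means inhibition over about 50% at 20 µM in the single-dose screen, limit read from the data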
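Reagent – Venus-CBFb binding partner, 100 nM · Assay system – Cerulean-tagged RUNX1 Runt domain (FRET donor) fusion protein · Input – 100 nM per protein · Incubation – two 1 h room-temperature incubations shielded from light · Measured by – FRET fluorescence · Medium – Tris buffer pH 7.5 with salts and BSA · Benchmarks – unlabeled CBFb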
CaV13 ICDI inh: Disruptors of the CACNA1D IQ motif to Ca2+-dependent inactivation inhibitor domain association, primary screening, Förster resonance energy transfer in intact living …; HEK cells, CFP/YFP FRET ICDI-IQ, plate reader, 10 min; percent FRET-ratio fall versus neutral wells; inhibition, % at 12.3 µM; actives 0.098% (n = 340,000); AID 743397;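 active means mean replicate inhibition of at least 30% and at least 1% of replicates passing that level; inconclusive means only one of the two criteria is met; inactive means neither criterion is met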
Large screens that a line does not name were inactive. A selection: hits, their analogues and other compounds. The true share with any hit is near 1.5%.

O=S(=O)(Cc1ccccc1)N1CCN(Cc2ccc3c(c2)OCO3)CC1	RanGTP-Imp inh 159
CCCc1cc(N2CCN(C(=O)c3ccco3)CC2)n2c(nc3ccccc32)c1C#N	Runt-SMMHC FRET 65, RanGTP-Imp inh 31
c1coc(-c2nc3nc4ccccc4nc3n2CC2CCCO2)c1 (centres undefined)	Hck Nef HTS 158.7
CCNC(=O)c1cc2c(=O)n3cccc(C)c3nc2n(Cc2ccc(C)cc2)c1=N	RanGTP-Imp inh active, Hck Nef HTS 70.7, CaV13 ICDI inh 55.1
Cc1cn([C@H]2C[C@H](O)[C@@H](/C=C/C(=O)NCCc3ccc4c(c3)OCO4)O2)c(=O)[nH]c1=O	none (no result: Runt-SMMHC FRET, RanGTP-Imp inh, Hck Nef HTS, Runt-CBFb FRET)
CCOCCCn1c(=NC(=O)c2ccco2)c(C(=O)OCC)cc2c(=O)n3cccc(C)c3nc21	Runt-SMMHC FRET 81, RanGTP-Imp inh 152, Hck Nef HTS 133
CC(=O)Nc1ccc(NC(=O)CSc2nc3nc(-c4cccs4)cc(C(F)(F)F)c3c(=O)[nH]2)cc1	none
COc1ccc(-c2cc3nc4ccccc4n3c(N)c2C#N)cc1	Hck Nef HTS 68.2
O=C(NC(=S)NCCC1=CCCCC1)c1cccnc1	none
CSCCC1(C(=O)O)NC(c2ccccc2O)C2C(=O)N(C(C)C)C(=O)C21 (centres undefined)	CaV13 ICDI inh 39
COc1cc2ccccc2nn1	Runt-SMMHC FRET 82, RanGTP-Imp inh 65
O=C(Nc1ccc(N2CCOCC2)c(F)c1)c1cccs1	RanGTP-Imp inh 16 (no result: Runt-SMMHC FRET, Hck Nef HTS, Runt-CBFb FRET, CaV13 ICDI inh)
COC(=O)Cc1cc(=O)n2[nH]c(C)nc2n1	RanGTP-Imp inh 18
COc1ccc(NC(=O)CCNS(=O)(=O)c2ccc3[nH]c(=O)oc3c2)cc1Cl	none (no result: Runt-SMMHC FRET, Hck Nef HTS, Runt-CBFb FRET)
CC(C)n1cc(/C=N/NC(=O)COc2cccc3cccnc23)c2ccccc21	Hck Nef HTS 74
O=C(CCC1N=C2c3ccccc3N=C(SCc3ccc(Cl)cc3)N2C1=O)NCc1ccco1 (centres undefined)	RanGTP-Imp inh 27 (no result: CaV13 ICDI inh)
CCN(CC)CCCNC(=O)CCC(=O)Nc1ccc2nc(N3CCCCC3)cc(C)c2c1	none
CCN(CC)C(=O)CSc1nc2ccccc2c(=O)n1-c1cccc(OC)c1	none
COc1ccc(N2C3=C(C(=O)CC(C)(C)C3)C(c3cnn(C)c3)C3=C2CC(C)(C)CC3=O)cc1	Runt-SMMHC FRET 82.5, RanGTP-Imp inh 57.0, Hck Nef HTS 55.4, Runt-CBFb FRET 106.8
COc1ccccc1C(=O)Nc1ccc(-c2nnc(SCC(=O)O)n2C)cc1	RanGTP-Imp inh 20
O=C(Nc1ccccc1)Nc1ccno1	none
CCNC(=O)O/N=C1\CCCCC1c1ccc([N+](=O)[O-])cc1[N+](=O)[O-] (centres undefined)	none (no result: Runt-SMMHC FRET, Hck Nef HTS, Runt-CBFb FRET)
Nc1c(Cl)ncnc1N/N=C/c1ccccn1	Runt-SMMHC FRET 78 (no result: RanGTP-Imp inh)
COc1ccc(OCc2nnc(SCC(=O)Nc3ccc(C)cc3)o2)cc1	none (no result: Runt-SMMHC FRET, Hck Nef HTS, Runt-CBFb FRET)
CCN(CC)CCCNC(=O)CCC(=O)Nc1ccc2nc(N3CCC(C)CC3)cc(C)c2c1	Hck Nef HTS 87.6
COc1cc2c(c(OC)c1O)C(=O)CO2	none
CC1(N(O)C=C2C=CC(=O)C=C2)CCCCC1=O (centres undefined)	none
C[C@@H]1CN([C@H](C)CO)C(=O)CCCn2cc(nn2)CO[C@H]1CN(C)C(=O)Nc1ccc(-c2cccs2)cc1	none (no result: Runt-SMMHC FRET, RanGTP-Imp inh, Hck Nef HTS, Runt-CBFb FRET)
O=C(Nc1cccc(C(=O)N2CCCC2)c1)C1CC1	none (no result: Runt-SMMHC FRET, RanGTP-Imp inh, Hck Nef HTS, Runt-CBFb FRET)
COc1ccc(C(=O)NNC2=CC(=O)CC(C)(C)C2)cc1	RanGTP-Imp inh 33
Cc1cc(C)c2c3c(sc2n1)C(c1cccc(F)c1)C(C#N)=C(N)O3 (centres undefined)	Runt-SMMHC FRET 62, RanGTP-Imp inh 91, Runt-CBFb FRET 90
COCCCNC(=O)c1cc2c(=O)n3cccc(C)c3nc2n(C(C)C)c1=N	Runt-SMMHC FRET 57.4, RanGTP-Imp inh 187.8, Hck Nef HTS 166.9
COc1ccc(C2(C)NC(=O)N(CC(=O)Nc3c(C)n(C)n(-c4ccccc4)c3=O)C2=O)cc1 (centres undefined)	none (no result: Runt-SMMHC FRET, Hck Nef HTS, Runt-CBFb FRET)
CCC(=O)Oc1ccc2c(C)cc(=O)oc2c1C(=O)c1ccccc1	none
CC(=O)NC(CC(=O)OCC(=O)c1ccc(NC(=O)CC(C)C)cc1)c1ccccc1 (centres undefined)	none (no result: Runt-SMMHC FRET, RanGTP-Imp inh, Hck Nef HTS, Runt-CBFb FRET)
Cc1ccc(-n2ncc3c2CCCC3NC(=O)CCCN2CCCCC2=O)cc1C (centres undefined)	none (no result: Runt-SMMHC FRET, Hck Nef HTS, Runt-CBFb FRET)
C=CCn1cc(/C=N/NC(=O)COc2cccc3cccnc23)c2ccccc21	Hck Nef HTS 71
N#Cc1c(-c2cccs2)cc(-c2cccs2)[nH]c1=O	Runt-SMMHC FRET 80.2, RanGTP-Imp inh 44.7, Hck Nef HTS 109.1, Runt-CBFb FRET 86.3

Screening data as filed in PubChem BioAssay.
